# Measurements reported in ChEMBL document CHEMBL3085642, “Synthesis and evaluation of novel 4-nitropyrrole-based 1,3,4-oxadiazole derivatives as antimicrobial and anti-tubercular agents” (Eur J Med Chem, 2013).
# Key:
# [1] = tested on: Staphylococcus aureus; assay: Antibacterial activity against Staphylococcus aureus ATCC 25923 by two fold broth dilution method; format: functional
# [2] = tested on: Candida albicans; assay: Antifungal activity against Candida albicans after 48 hrs by two fold agar dilution method; format: functional
# Summary of the method: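 Two-fold serial dilutions in DMSO were tested against C. albicans by agar dilution. Cultures were incubated for 48 h at 35 °C and growth was monitored. MIC was taken as the lowest concentration (highest dilution) that arrested fungal growth.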
# [3] = tested on: Staphylococcus aureus; assay: Ratio of ciprofloxacin MIC to compound MIC against Staphylococcus aureus ATCC 25923; format: functional
# [4] = tested on: Candida albicans; assay: Ratio of ampotericin-B MIC to compound MIC against Candida albicans; format: functional
# [5] = tested on: Bacillus spizizenii; assay: Antibacterial activity against Bacillus subtilis ATCC 6633 by two fold broth dilution method; format: functional
# [6] = tested on: Staphylococcus aureus; assay: Antibacterial activity against methicillin-resistant Staphylococcus aureus ATCC 43866 by broth dilution method; format: functional
# [7] = tested on: Klebsiella pneumoniae; assay: Antibacterial activity against Klebsiella pneumoniae by two fold broth dilution method; format: functional
# [8] = tested on: Staphylococcus aureus; assay: Antibacterial activity against methicillin-susceptible Staphylococcus aureus ATCC 35556 by broth dilution method; format: functional
# [9] = tested on: Escherichia coli; assay: Antibacterial activity against Escherichia coli ATCC 25922 by two fold broth dilution method; format: functional
# [10] = tested on: Staphylococcus aureus; assay: Ratio of ciprofloxacin MIC to compound MIC against methicillin-susceptible Staphylococcus aureus ATCC 35556; format: functional
# [11] = tested on: Vero; assay: Cytotoxicity against african green monkey Vero cells after 72 hrs by MTT assay; format: cell-based; conditions: Chlorocebus sabaeus
# Summary of the method: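 Vero cells were exposed to compounds for 72 h. Viability was measured by cellular conversion of MTT into formazan (non-radioactive proliferation assay), and the cytotoxic concentration was reported as IC50.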
# [12] = tested on: Mycobacterium tuberculosis; assay: Antitubercular activity against Mycobacterium tuberculosis H37Rv after 7 days by resazurin microtitre assay; format: functional; conditions: 168 h
Compound,MIC [1] [µg/mL],MIC [2] [µg/mL],Ratio [3],Ratio [4],MIC [5] [µg/mL],MIC [6] [µg/mL],MIC [7] [µg/mL],MIC [8] [µg/mL],MIC [9] [µg/mL],Ratio [10],IC50 [11] [µM],MIC [12] [µg/mL]
COc1ccc(-c2nnc(-c3cc([N+](=O)[O-])cn3C)o2)cc1,0.78,1.56,2,2,1.56,1.56,12.5,0.39,6.25,2,281,
Cn1cc([N+](=O)[O-])cc1-c1nnc(-c2ccns2)o1,0.78,1.56,2,2,1.56,1.56,12.5,0.39,6.25,2,320,
Cc1ccc(-c2nnc(-c3cc([N+](=O)[O-])cn3C)o2)s1,0.78,1.56,2,2,1.56,1.56,12.5,1.56,6.25,,98.3,
Cn1cc([N+](=O)[O-])cc1-c1nnc(-c2cccc([N+](=O)[O-])c2O)o1,0.78,1.56,2,2,1.56,1.56,12.5,0.39,3.12,2,269,
Cn1cc([N+](=O)[O-])cc1-c1nnc(Cc2ccc(F)c3ccccc23)o1,0.78,1.56,2,2,1.56,1.56,12.5,0.39,6.25,2,119,
Cn1cc([N+](=O)[O-])cc1-c1nnc(-c2ccco2)o1,0.78,1.56,2,2,1.56,1.56,50,1.56,3.12,,190,60.2
Cn1cc([N+](=O)[O-])cc1-c1nnc(-c2cccs2)o1,0.78,1.56,2,2,1.56,1.56,50,1.56,6.25,,521,
Cn1cc([N+](=O)[O-])cc1-c1nnc(-c2ccccc2OC(F)(F)F)o1,0.78,1.56,2,2,1.56,1.56,12.5,0.39,3.12,2,308,3.8
Cn1cc([N+](=O)[O-])cc1-c1nnc(-c2cc3ccccc3[nH]2)o1,0.78,1.56,2,2,1.56,1.56,12.5,0.39,6.25,2,109,
O=[N+]([O-])c1c[nH]c(-c2nnc(-c3ccccc3Br)o2)c1,1.56,3.12,,,1.56,3.12,25,1.56,1.56,,190,0.81
O=[N+]([O-])c1c[nH]c(-c2nnc(-c3cc4cc(Cl)ccc4[nH]3)o2)c1,1.56,3.12,,,3.12,3.12,25,1.56,1.56,,329,3.4
COc1cc(/C=C/c2nnc(-c3cc([N+](=O)[O-])c[nH]3)o2)ccc1O,3.12,25,,,3.12,3.12,100,1.56,3.12,,220,23.7
O=[N+]([O-])c1c[nH]c(-c2nnc(C3CCCNC3)o2)c1 (stereo not drawn),1.56,3.12,,,3.12,3.12,25,1.56,3.12,,318,12.5
O=[N+]([O-])c1c[nH]c(-c2nnc(Cc3ccccc3F)o2)c1,1.56,3.12,,,1.56,3.12,25,1.56,1.56,,620,0.46
COc1cccc(-c2nnc(-c3cc([N+](=O)[O-])c[nH]3)o2)c1,1.56,3.12,,,3.12,3.12,25,1.56,3.12,,429,13.5
N#Cc1ccc(-c2nnc(-c3cc([N+](=O)[O-])c[nH]3)o2)cc1,1.56,3.12,,,3.12,3.12,25,1.56,3.12,,199,26.8

Compound,MIC [1] [µg/mL],MIC [2] [µg/mL],Ratio [3],Ratio [4],MIC [5] [µg/mL],MIC [6] [µg/mL],MIC [7] [µg/mL],MIC [8] [µg/mL],MIC [9] [µg/mL],Ratio [10],IC50 [11] [µM],MIC [12] [µg/mL]
COc1cccc(OC)c1-c1nnc(-c2cc([N+](=O)[O-])c[nH]2)o1,1.56,3.12,,,3.12,3.12,25,1.56,3.12,,170,5.4
COc1ccc(-c2nnc(-c3cc([N+](=O)[O-])c[nH]3)o2)cc1,1.56,3.12,,,3.12,3.12,25,1.56,6.25,,409,34
O=[N+]([O-])c1c[nH]c(-c2nnc(-c3ccns3)o2)c1,1.56,3.12,,,3.12,3.12,25,1.56,6.25,,532,62.7
Cc1ccc(-c2nnc(-c3cc([N+](=O)[O-])c[nH]3)o2)s1,1.56,3.12,,,3.12,3.12,25,1.56,6.25,,329,
O=[N+]([O-])c1c[nH]c(-c2nnc(-c3cccc([N+](=O)[O-])c3O)o2)c1,1.56,3.12,,,3.12,3.12,25,1.56,6.25,,498,1.8
O=[N+]([O-])c1c[nH]c(-c2nnc(Cc3ccc(F)c4ccccc34)o2)c1,1.56,3.12,,,3.12,3.12,25,1.56,3.12,,229,64.8
O=[N+]([O-])c1c[nH]c(-c2nnc(-c3ccco3)o2)c1,0.78,3.12,2,,1.56,3.12,25,1.56,3.12,,370,42.8
O=[N+]([O-])c1c[nH]c(-c2nnc(-c3cccs3)o2)c1,1.56,6.25,,,1.56,3.12,25,3.12,1.56,,418,87.1
O=[N+]([O-])c1c[nH]c(-c2nnc(-c3ccccc3)o2)c1,3.12,12.5,,,3.12,3.12,25,1.56,6.25,,423,56.3
O=[N+]([O-])c1c[nH]c(-c2nnc(-c3ccccc3O)o2)c1,1.56,3.12,,,3.12,3.12,25,1.56,1.56,,375,2.1
O=[N+]([O-])c1c[nH]c(-c2nnc(C3(c4ccccc4)CC3)o2)c1,0.78,25,2,,3.12,3.12,25,1.56,1.56,,380,56.8
Cn1cc([N+](=O)[O-])cc1-c1nnc(-c2cc3cc(Cl)ccc3[nH]2)o1,0.39,1.56,3,,1.56,1.56,12.5,0.39,1.56,,743,24
C[C@@H]1[C@H](O)[C@@H](C)/C=C/C=C/C=C/C=C/C=C/C=C/C=C/[C@H](O[C@@H]2O[C@H](C)[C@@H](O)[C@H](N)[C@@H]2O)C[C@@H]2O[C@](O)(C[C@@H](O)C[C@@H](O)[C@H](O)CC[C@@H](O)C[C@@H](O)CC(=O)O[C@H]1C)C[C@H](O)[C@H]2C(=O)O [AMPHOTERICIN B],,3.12,,,,,,,,,,
O=C(O)c1cn(C2CC2)c2cc(N3CCNCC3)c(F)cc2c1=O [CIPROFLOXACIN],1.56,,,,1.56,3.12,1.56,1.56,,,,
NNC(=O)c1ccncc1 [ISONIAZID],,,,,,,,,,,,0.4
